From the EternaBench riboswitch data

System: MS2 coat protein
Assay: apparent Kd, MS2 coat protein; higher = weaker binding; RNA-MaP array; theophylline 2 mM where present
How it was run: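 Stalled E. coli RNA polymerase transcribed the designs on Illumina sequencing-chip clusters. SNAP-549-labelled MS2 coat protein was titrated from 0.7 or 1.5 nM, doubling to 3 µM, without and then with constant ligand, in 100 mM Tris-HCl pH 7.5, 80 mM KCl, 4 mM MgCl2, BSA, DTT, yeast tRNA and Tween-20. Per-cluster binding curves were fitted to green signal normalised to red-channel RNA signal and control-cluster median Fmax. The apparent Kd is the median of the filtered fits.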

[1] = designed as: OFF switch for theophylline, no ligand
[2] = ligand present: theophylline, designed as: OFF switch for theophylline
[3] = designed as: ON switch for theophylline, no ligand
[4] = ligand present: theophylline, designed as: ON switch for theophylline

Row | Sequence | apparent Kd [1] | apparent Kd [2] | apparent Kd [3] | apparent Kd [4]
1 | AAACAUUGCUGCGAUACCAGACAUGAGGAUCACCCAUGUACCAAGAAAACGUACAUAAAUGUCCCUUGGCAGCGCAGCAAUGAAA | 0.498 µM | 1.29 µM | – | –
2 | AAACGUUGCUGCGAUACCAGACAUGAGGAUCACCCAUGUACCAAGGUACGAAAAUAACAUGUCCCUUGGCAGCGCAGCAACGAAA | 0.0132 µM | 0.336 µM | – | –
3 | AACAUGAGGAUCACCCAUGUAAAAUGGGAUACCAGAGACGAAAGUCUCCCUUGGCAGCCCACUGCCUCCUUUACGAAAGUAGAGG | – | – | 0.0316 µM | 0.0182 µM
4 | AAGGUAUCACAGACAUGGGUGUACUGUGAUACCAGCUAGGAAACUAGCCCUUGGCAGCACAUGAGGAUCACCCAUGUAAGAAUAA | 0.0474 µM | 0.141 µM | – | –
5 | AAUAACAUGAGGAUCACCCAUGUAAAAGAUACCAGAUGCAUGAUGAUCCCUUGGCAGCUUAACGCUGAUUGAUUACAAUCAGCGA | – | – | 0.0286 µM | 0.087 µM
6 | AAUAUAAAAUAAAGAAAAUUUAUAUCUGAUACCAGACUCUCAUGGGUCCCUUGGCAGCAGUAACAUGAGGAUCACCCAUGUAUUA | – | – | 0.114 µM | 0.0165 µM
7 | AAUGGCGUUGGUGAGGCGGUUAAUGGCGAUACCAGCGUGGAAACACGCCCUUGGCAGCGCCAAAACAUGAGGAUCACCCAUGUUA | 0.0147 µM | 0.139 µM | – | –
8 | ACAUGAGGAUCACCCAUGUCACGGCACGAUACCAGCUGAUCCGGUGGCCCUUGGCAGCGUGACGUUUGGUCCCGCGGAUCACACG | – | – | 0.0754 µM | 0.0386 µM
9 | ACAUGAGGAUCACCCAUGUGAAGGCACGAUACCAGCUGAUCCCGUGGCCCUUGGCAGCGUCCGGUUUGGUCCGGCGGAUGAGACG | – | – | 0.0241 µM | 0.0249 µM
10 | ACAUGAGGAUCACCCAUGUGCCGUCUUGAUACCAGACCCGAAGUAGUCCCUUGGCAGCAACUACGUGACGGUCGCCCAUGUGUAG | 0.0142 µM | 0.024 µM | – | –
11 | ACGGAGAUUGCUAAAUGUUGGCGAGCGGAUACCAGCCUAUUAUUGGGCCCUUGGCAGCCGACAUGAGGAUCACCCAUGUAAACAA | – | – | 0.079 µM | 0.126 µM
12 | AGAAUAACACAUGAGGAUCACCCAUGUGAUACCAGCUAGGAAACUAGCCCUUGGCAGCACAUAAUCCUCAUGAGCUGCCAUAAUA | 0.0128 µM | 0.0214 µM | – | –
13 | AGACAUGAGGAUCACCCAUGUAGUACGGAUACCAGAUCCAGAUGCAUCCCUUGGCAGCUGUGGUACAGCGUUACAUCGCUCGUAG | 0.02 µM | 0.0206 µM | – | –
14 | AGACAUGAGGAUCACCCAUGUAGUACGGAUACCAGAUCCAGAUGCGUCCCUUGGCAGCUGUAGUACAGCGUUACGUCGCUCAUAG | 0.0253 µM | 0.061 µM | – | –
15 | AGCAUGUUAUCAGAUACCAGACAUCUUUUUUUACGUAUUACAUGAGGAUCACCCAUGUUGGUCCCUUGGCAGCUGAAAUAUUUCA | – | – | 0.203 µM | 0.0319 µM
16 | AGCCCUGUACUAGAUACCAGCUACAUGAGGAUCACCCAUGUGCGUCAAGACUGACUGUGUAGCCCUUGGCAGCUGCUCGCAUGUA | 0.0221 µM | 0.0322 µM | – | –
17 | AGGAACAUGAGGAUCACCCAUGUAAGCGAUACCAGUGAUAUGUUGCGCCCUUGGCAGCGCAAGUGUGUGUGAAAGAUGUAAGAUU | 0.0165 µM | 0.0334 µM | – | –
18 | AGUGUUAUAACUGAUACCAGACUUUUGCUUAUACAUGAGGAUCACCCAUGUAAAAUGGUUGUCCCUUGGCAGCAGAAAAUACACA | – | – | 0.084 µM | 0.0204 µM
19 | AUAACAUGAGGAUCACCCAUGUAGAGUGAUACCAGACUACGUAAUGUCCCUUGGCAGCACAAGUAAAGUUACGAAUAUUGAUAGA | – | – | 0.193 µM | 0.0515 µM
20 | AUACCGAGUGAGUCGUGUUUCUUUUCAGAUACCAGACUUUUCGUUGUCCCUUGGCAGCUGUUUUACAUGAGGAUCACCCAUGUUG | 0.0182 µM | 0.0255 µM | – | –
21 | AUACCUAAUGUUACAUUUACCUUAUCAGAUACCAGACUUUACGUUGUCCCUUGGCAGCUGUAUCACAUGAGGAUCACCCAUGUUG | – | – | 0.016 µM | 0.0157 µM
22 | AUAUGAAAGAGUGAUACCAGACUACAUGAGGAUCACCCAUGUGACAUUUAAAUAUCAUUUGUCCCUUGGCAGCACAUUAAGUACA | 0.0388 µM | 0.0449 µM | – | –
23 | AUCGCACCUGGUGAUACCAGCGUUUGCUCGCGACAUGAGGAUCACCCAUGUGGCCAGUGAUGCCCUUGGCAGCAUGGGCGGUGCA | – | – | 0.282 µM | 0.0902 µM
24 | AUCGUACCUGAGGAUACCAGCAUGUGAUCAUAACAUGAGGAUCACCCAUGUAAUCAGUGAUGCCCUUGGCAGCUUGGUCGAUACA | – | – | 0.0542 µM | 0.0349 µM
25 | AUCGUACCUGAUGAUACCAGCAUGUGAUCAUAACAUGAGGAUCACCCAUGUAAUCAGUGAUGCCCUUGGCAGCAUGAUCGGUACA | – | – | 0.0573 µM | 0.0263 µM
26 | AUCUUGUACCGUAAUACUUUACGUUGGGAUACCAGCAUGGACCCAUGCCCUUGGCAGCUUUACAUGAGGAUCACCCAUGUUGUAG | – | – | 0.0366 µM | 0.0325 µM
27 | AUUAAUAGUUGUGAUACCAGACGAACAUGAGGAUCACCCAUGUAACUUUUAGGUGUUGUAGUCCCUUGGCAGCACUAUGUAGUUA | – | – | 0.04 µM | 0.0337 µM

Row | Sequence | apparent Kd [1] | apparent Kd [2] | apparent Kd [3] | apparent Kd [4]
28 | AUUAAUAGUUGUGAUACCAGACUUACAUGAGGAUCACCCAUGUUACUUAAGUGUUUUGAUGUCCCUUGGCAGCACUGUUUAGUUA | – | – | 0.0255 µM | 0.0134 µM
29 | AUUAAUUGUCGUGAUACCAGACUUACAUGAGGAUCACCCAUGUUACUUAAGAUUUUUGUUGUCCCUUGGCAGCACUUUUUAAUUA | 0.0241 µM | 0.0189 µM | – | –
30 | AUUCCAUAGGUGCAGUUGUUAAAUGGCGAUACCAGCGUGGAAACACGCCCUUGGCAGCGCCAAAACAUGAGGAUCACCCAUGUUA | 0.0958 µM | 0.186 µM | – | –
31 | CAGAGCUACCGGGAUACCAGAAUUGGUAUUCCUAUAUUUCUUACAUGAGGAUCACCCAUGUUCCCUUGGCAGCUUGGUAGCUCUG | 0.0809 µM | 0.446 µM | – | –
32 | CUCGGGUUAUCAGAUACCAGACUAAAAUUUACAUGAGGAUCACCCAUGUAAUGGGUGAUAGUCCCUUGGCAGCUGUUAUGUUUAA | 0.0623 µM | 0.119 µM | – | –
33 | CUCUGAGUCCGCAAGGACUCAGAGGCGGAUACCAGCGAGGUCCAUCGCCCUUGGCAGCCGAACAUGAGGAUCACCCAUGUCGGUA | – | – | 0.0104 µM | 0.0148 µM
34 | GAACAUGAGGAUCACCCAUGUUAAACAGAUACCAGUGAUAUAAUACACCCUUGGCAGCUGAAGCUGAAUAAUAAUUCCCUCAAGC | – | – | 0.012 µM | 0.0143 µM
35 | GAUGAACUAUUCGAUACCAGACUACAUGAGGAUCACCCAUGUGUGUCAAUUUCUCAGUCAGUCCCUUGGCAGCGAAUAGUUUAUC | 0.0382 µM | 0.0543 µM | – | –
36 | GCACGACAUGAGGAUCACCCAUGUGCAGAUACCAGUAAUGUAUGUUACCCUUGGCAGCUGAGUAGGUCUGGAGGGCUAUAGGUAA | – | – | 0.0134 µM | 0.0171 µM
37 | GCACUACAUGAGGAUCACCCAUGUGCAGAUACCAGAGGUGUAUGCCUCCCUUGGCAGCUGCGUCGCUCUGGAAACUUAUUGGUUU | – | – | 0.0185 µM | 0.0227 µM
38 | GCACUACAUGAGGAUCACCCAUGUGCAGAUACCAGAGGUGUAUGCCUCCCUUGGCAGCUGCGUCGCUCUGGCAGCUUGUGGGUUG | – | – | 0.1 µM | 0.153 µM
39 | GCUGUAAGUGCAGAUACCAGCAGGUGAUAUUUCUAAUGACAUGAGGAUCACCCAUGUAACUGCCCUUGGCAGCUGCACUUACAGC | – | – | 0.0576 µM | 0.0129 µM
40 | GGCACUCUGUAAGAUACCAGACGUCGGUGCUUACAUGAGGAUCACCCAUGUUGCUUUUUAGUCCCUUGGCAGCUUCGGAUAACCA | – | – | 0.121 µM | 0.147 µM
41 | GGCCGGUGCGCUUUGAAGCGACGGCGUGAUACCAGAUGUAAGAGCGUCCCUUGGCAGCACGUUUACAUGAGGAUCACCCAUGUCU | – | – | 0.196 µM | 0.131 µM
42 | GGGCCCGGGCGCGAGCCCGGGCCCAUUGAUACCAGUGAAUGUGUACGCCCUUGGCAGCGAAUCCUAACAUGAGGAUCACCCAUGU | – | – | 0.0433 µM | 0.0537 µM
43 | GGGCCCGUAAGCAGGCCCACAGCGGGUGAUACCAGCAAUAAAACUUGCCCUUGGCAGCACACAGCUACAUGAGGAUCACCCAUGU | – | – | 0.0365 µM | 0.0635 µM
44 | GGUCUCUGGAGCGAUACCAGCUUGAGUGUACUGGCCAGGUACAUGAGGAUCACCCAUGUAAGCCCUUGGCAGCGCUGCAGAGACC | 0.0101 µM | 0.0291 µM | – | –
45 | GGUGGCGUGACGGAUACCAGCCACCACCGAUAGACCACAUGAGGAUCACCCAUGUUGGGUGGCCCUUGGCAGCUGUCGUGCGGCG | – | – | 0.23 µM | 0.0567 µM
46 | GGUGGGACUUGUGAUACCAGCCUAAUUCUAAACGAAUUGCACAUGAGGAUCACCCAUGUCGGCCCUUGGCAGCAUGAGUAUUUAU | – | – | 0.114 µM | 0.0368 µM
47 | GUCAGUUCUCAUGAUACCAGACCUGCCUCGGACAUGAGGAUCACCCAUGUACCCAAGCGAGUCCCUUGGCAGCAUGUGGCUUAAA | – | – | 0.0192 µM | 0.0109 µM
48 | GUUACAUGGCAAGCAUGUAUAUGGAUAGAUACCAGUUGAUAUUAAGACCCUUGGCAGCUGAGUACAUGAGGAUCACCCAUGUAAG | 0.0425 µM | 0.0908 µM | – | –
49 | UAAAACAUGAGGAUCACCCAUGUAAUUGAUACCAGAGUGAUGAUCCUCCCUUGGCAGCAAAACGCUGAUUGGAAACAAUCAGCGA | – | – | 0.113 µM | 0.251 µM
50 | UACAUGAGGAUCACCCAUGUAAGGUGAGAUACCAGUGAUAUGCUACACCCUUGGCAGCUCACGGCUGACUAUCAGCACACAUGUA | – | – | 0.027 µM | 0.0163 µM
51 | UACAUGAGGAUCACCCAUGUAUGAAUAGAUACCAGAUAAAAUAAGGUCCCUUGGCAGCUAGUGAAUCGAGGGUGGGUAUCAUGAU | 0.0104 µM | 0.0108 µM | – | –
52 | UAUAUAUAUAUUGAUACCAGCAGAGAAAACGUAUAUCCUAACAUGAGGAUCACCCAUGUAUGCCCUUGGCAGCGAUAUAUAUAUA | 0.0243 µM | 0.0314 µM | – | –
53 | UAUAUAUAUAUUGAUACCAGCAGAGAAAACGUUUAUCCUAACAUGAGGAUCACCCAUGUAUGCCCUUGGCAGCGAUAUAUAUAUA | 0.0245 µM | 0.0325 µM | – | –
